Source: ChEMBL document CHEMBL3352416, “Discovery of carbohybrid-based 2-aminopyrimidine analogues as a new class of rapid-acting antimalarial agents using image-based cytological profiling assay” (J Med Chem, 2014)
Activity calls are given as the source filed them. The rule behind the calls is not given here.

Columns and labels:
Plasmodium falciparum [1] = experiment: Antimalarial activity against Plasmodium falciparum K1 by automated image mining based cytological profiling assay; type: functional, organism-based
Summary of the method: (§1)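 Parasite cultures in 384-well format, read by automated imaging. Infected erythrocytes detected by DAPI nuclear staining against WGA-AlexaFluor 488 host-cell stain, and viability by Mitotracker Red CMXRos. Total culture parasitaemia quantified. EC50 given as mean±SD of two independent experiments, each in duplicate.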

Plasmodium falciparum [2] = experiment: Antimalarial activity against tightly synchronized Plasmodium falciparum W2 assessed as parasite stage accumulation index at schizonts stages at 10 uM treated at 6 hrs post-invasion for continuous duration of 36 hrs by automated image mining based cytological profiling assay; type: functional
Summary of the method: (§2)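 Tightly synchronized cultures exposed to 10 µM final from 6 hpi (early ring), 18 hpi (late ring) or 30 hpi (mid-trophozoite) for a continuous 36 h. Erythrocytes stained with WGA-AlexaFluor 488, parasite nuclei with DAPI, functional mitochondria with Mitotracker Red CMXRos. Stages (early rings, late rings, trophozoites, schizonts) classified by nuclear spot number and size. Viable parasitaemia and stage accumulation index obtained by automated image analysis.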

Plasmodium falciparum [3] = experiment: Antimalarial activity against tightly synchronized Plasmodium falciparum K1 assessed as parasite stage accumulation index at trophozoites stages at 10 uM treated at 30 hrs post-invasion for continuous duration of 36 hrs by automated image mining based cytological profiling assay; type: functional; summary of the method: as §2
Plasmodium falciparum [4] = experiment: Antimalarial activity against tightly synchronized Plasmodium falciparum K1 assessed as parasite stage accumulation index at trophozoites stages at 10 uM treated at 18 hrs post-invasion for continuous duration of 36 hrs by automated image mining based cytological profiling assay; type: functional; summary of the method: as §2
Plasmodium falciparum [5] = experiment: Antimalarial activity against tightly synchronized Plasmodium falciparum HB3 assessed as parasite stage accumulation index at trophozoites stages at 10 uM treated at 18 hrs post-invasion for continuous duration of 36 hrs by automated image mining based cytological profiling assay; type: functional; summary of the method: as §2
Plasmodium falciparum [6] = experiment: Antimalarial activity against Plasmodium falciparum W2 by automated image mining based cytological profiling assay; type: functional, organism-based; summary of the method: as §1
Plasmodium falciparum [7] = experiment: Antimalarial activity against tightly synchronized Plasmodium falciparum HB3 assessed as parasite stage accumulation index at late ring stages at 10 uM treated at 6 hrs post-invasion for continuous duration of 36 hrs by automated image mining based cytological profiling assay; type: functional; summary of the method: as §2
Plasmodium falciparum [8] = experiment: Antimalarial activity against tightly synchronized Plasmodium falciparum W2 assessed as parasite stage accumulation index at trophozoites stages at 10 uM treated at 18 hrs post-invasion for continuous duration of 36 hrs by automated image mining based cytological profiling assay; type: functional
Plasmodium falciparum [9] = experiment: Antimalarial activity against Plasmodium falciparum K1 assessed as increase in schizonts parasite stage accumulation index at 10 uM treated at 42 hrs post-invasion for 24 hrs by automated image mining based cytological profiling assay; type: functional, organism-based
Summary of the method: (§3)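 Tightly synchronized cultures exposed from the 42 hpi mid-schizont point for 24 h to 10 µM final. Host cells stained with wheat germ agglutinin-AlexaFluor 488, parasite nuclei with DAPI and live-parasite mitochondria with Mitotracker Red CMXRos. Infected and viable parasitaemia and stage proportions quantified by automated image mining. Stage accumulation indices and parasitaemia reduction index derived.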

Plasmodium falciparum [10] = experiment: Antimalarial activity against tightly synchronized Plasmodium falciparum HB3 assessed as parasite stage accumulation index at schizonts stages at 10 uM treated at 6 hrs post-invasion for continuous duration of 36 hrs by automated image mining based cytological profiling assay; type: functional; summary of the method: as §2
Plasmodium falciparum [11] = experiment: Antimalarial activity against tightly synchronized Plasmodium falciparum W2 assessed as parasite stage accumulation index at trophozoites stages at 10 uM treated at 30 hrs post-invasion for continuous duration of 36 hrs by automated image mining based cytological profiling assay; type: functional; summary of the method: as §2
Plasmodium falciparum [12] = experiment: Antimalarial activity against tightly synchronized Plasmodium falciparum W2 assessed as parasite stage accumulation index at late ring stages at 10 uM treated at 18 hrs post-invasion for continuous duration of 36 hrs by automated image mining based cytological profiling assay; type: functional; summary of the method: as §2
Plasmodium falciparum [13] = experiment: Antimalarial activity against tightly synchronized Plasmodium falciparum K1 assessed as parasite stage accumulation index at early ring stages at 10 uM treated at 6 hrs post-invasion for continuous duration of 36 hrs by automated image mining based cytological profiling assay; type: functional; summary of the method: as §2
Plasmodium falciparum [14] = experiment: Antimalarial activity against tightly synchronized Plasmodium falciparum K1 assessed as parasite stage accumulation index at late ring stages at 10 uM treated at 18 hrs post-invasion for continuous duration of 36 hrs by automated image mining based cytological profiling assay; type: functional; summary of the method: as §2
Plasmodium falciparum [15] = experiment: Antimalarial activity against tightly synchronized Plasmodium falciparum HB3 assessed as parasite stage accumulation index at trophozoites stages at 10 uM treated at 6 hrs post-invasion for continuous duration of 36 hrs by automated image mining based cytological profiling assay; type: functional; summary of the method: as §2
Plasmodium falciparum [16] = experiment: Antimalarial activity against Plasmodium falciparum W2 assessed as increase in schizonts parasite stage accumulation index at 10 uM treated at 42 hrs post-invasion for 24 hrs by automated image mining based cytological profiling assay; type: functional, organism-based; summary of the method: as §3
Plasmodium falciparum [17] = experiment: Antimalarial activity against tightly synchronized Plasmodium falciparum K1 assessed as parasite stage accumulation index at schizonts stages at 10 uM treated at 30 hrs post-invasion for continuous duration of 36 hrs by automated image mining based cytological profiling assay; type: functional; summary of the method: as §2
Plasmodium falciparum [18] = experiment: Antimalarial activity against tightly synchronized Plasmodium falciparum HB3 assessed as parasite stage accumulation index at late ring stages at 10 uM treated at 18 hrs post-invasion for continuous duration of 36 hrs by automated image mining based cytological profiling assay; type: functional; summary of the method: as §2
Plasmodium falciparum [19] = experiment: Antimalarial activity against tightly synchronized Plasmodium falciparum K1 assessed as parasite stage accumulation index at schizonts stages at 10 uM treated at 6 hrs post-invasion for continuous duration of 36 hrs by automated image mining based cytological profiling assay; type: functional; summary of the method: as §2
Plasmodium falciparum [20] = experiment: Antimalarial activity against Plasmodium falciparum HB3 assessed as reduction in parasite stage accumulation index at 10 uM treated at 42 hrs post-invasion for 24 hrs by automated image mining based cytological profiling assay; type: functional; summary of the method: as §3
Plasmodium falciparum [21] = experiment: Antimalarial activity against tightly synchronized Plasmodium falciparum HB3 assessed as parasite stage accumulation index at schizonts stages at 10 uM treated at 18 hrs post-invasion for continuous duration of 36 hrs by automated image mining based cytological profiling assay; type: functional; summary of the method: as §2
Plasmodium falciparum [22] = experiment: Antimalarial activity against Plasmodium falciparum HB3 assessed as increase in schizonts parasite stage accumulation index at 10 uM treated at 42 hrs post-invasion for 24 hrs by automated image mining based cytological profiling assay; type: functional; summary of the method: as §3
Plasmodium falciparum [23] = experiment: Antimalarial activity against tightly synchronized Plasmodium falciparum W2 assessed as parasite stage accumulation index at trophozoites stages at 10 uM treated at 6 hrs post-invasion for continuous duration of 36 hrs by automated image mining based cytological profiling assay; type: functional
Plasmodium falciparum [24] = experiment: Antimalarial activity against tightly synchronized Plasmodium falciparum K1 assessed as parasite stage accumulation index at trophozoites stages at 10 uM treated at 6 hrs post-invasion for continuous duration of 36 hrs by automated image mining based cytological profiling assay; type: functional
Plasmodium falciparum [25] = experiment: Antimalarial activity against Plasmodium falciparum HB3 by automated image mining based cytological profiling assay; type: functional; summary of the method: as §1
Plasmodium falciparum [26] = experiment: Antimalarial activity against tightly synchronized Plasmodium falciparum K1 assessed as parasite stage accumulation index at schizonts stages at 10 uM treated at 18 hrs post-invasion for continuous duration of 36 hrs by automated image mining based cytological profiling assay; type: functional; summary of the method: as §2
Plasmodium falciparum [27] = experiment: Antimalarial activity against tightly synchronized Plasmodium falciparum W2 assessed as parasite stage accumulation index at early ring stages at 10 uM treated at 6 hrs post-invasion for continuous duration of 36 hrs by automated image mining based cytological profiling assay; type: functional; summary of the method: as §2
Plasmodium falciparum [28] = experiment: Antimalarial activity against Plasmodium falciparum K1 assessed as reduction in parasite stage accumulation index at 10 uM treated at 42 hrs post-invasion for 24 hrs by automated image mining based cytological profiling assay; type: functional, organism-based; summary of the method: as §3
Plasmodium falciparum [29] = experiment: Antimalarial activity against tightly synchronized Plasmodium falciparum W2 assessed as parasite stage accumulation index at schizonts stages at 10 uM treated at 30 hrs post-invasion for continuous duration of 36 hrs by automated image mining based cytological profiling assay; type: functional
Plasmodium falciparum [30] = experiment: Antimalarial activity against Plasmodium falciparum W2 assessed as reduction in parasite stage accumulation index at 10 uM treated at 42 hrs post-invasion for 24 hrs by automated image mining based cytological profiling assay; type: functional, organism-based; summary of the method: as §3
Plasmodium falciparum [31] = experiment: Antimalarial activity against tightly synchronized Plasmodium falciparum W2 assessed as parasite stage accumulation index at schizonts stages at 10 uM treated at 18 hrs post-invasion for continuous duration of 36 hrs by automated image mining based cytological profiling assay; type: functional
Plasmodium falciparum [32] = experiment: Antimalarial activity against tightly synchronized Plasmodium falciparum HB3 assessed as parasite stage accumulation index at early ring stages at 10 uM treated at 6 hrs post-invasion for continuous duration of 36 hrs by automated image mining based cytological profiling assay; type: functional
Plasmodium falciparum [33] = experiment: Antimalarial activity against tightly synchronized Plasmodium falciparum K1 assessed as parasite stage accumulation index at late ring stages at 10 uM treated at 6 hrs post-invasion for continuous duration of 36 hrs by automated image mining based cytological profiling assay; type: functional
Plasmodium falciparum [34] = experiment: Antimalarial activity against tightly synchronized Plasmodium falciparum HB3 assessed as parasite stage accumulation index at schizonts stages at 10 uM treated at 30 hrs post-invasion for continuous duration of 36 hrs by automated image mining based cytological profiling assay; type: functional
Plasmodium falciparum [35] = experiment: Antimalarial activity against tightly synchronized Plasmodium falciparum W2 assessed as parasite stage accumulation index at late ring stages at 10 uM treated at 6 hrs post-invasion for continuous duration of 36 hrs by automated image mining based cytological profiling assay; type: functional

`COc1ccc(CO[C@@H]([C@H](CO)N=[N+]=[N-])[C@H](OCc2ccc(OC)cc2)c2cnc(N(C)C)nc2)cc1` showed an EC50 (Plasmodium falciparum [1]) of 5450 nM.

`COc1ccc(CO[C@H]([C@H](COC(c2ccccc2)(c2ccccc2)c2ccccc2)N=[N+]=[N-])[C@H](OCc2ccc(OC)cc2)c2cnc(N(C)C)nc2)cc1` gave an EC50 (Plasmodium falciparum [1]) of 167 nM.

`COc1ccc(CO[C@@H]([C@H](COCc2ccccc2)N=[N+]=[N-])[C@H](OCc2ccc(OC)cc2)c2cnc(N(C)C)nc2)cc1` gave an EC50 (Plasmodium falciparum [1]) of 1420 nM.

Work on `COc1ccc(CO[C@H]([C@H](COCc2ccccc2)N=[N+]=[N-])[C@H](OCc2ccc(OC)cc2)c2cnc(N(C)C)nc2)cc1` yielded an EC50 (Plasmodium falciparum [1]) of 1200 nM.

Work on `COc1ccc(CO[C@@H]([C@H](COS(C)(=O)=O)N=[N+]=[N-])[C@H](OCc2ccc(OC)cc2)c2cnc(N(C)C)nc2)cc1` yielded an EC50 (Plasmodium falciparum [1]) of 6660 nM.

`COc1ccc(CO[C@H]([C@H](COS(C)(=O)=O)N=[N+]=[N-])[C@H](OCc2ccc(OC)cc2)c2cnc(N(C)C)nc2)cc1` gave an EC50 (Plasmodium falciparum [1]) of 11700 nM.

Compound `C[C@@H]1CC[C@H]2[C@@H](C)C(=O)O[C@@H]3O[C@@]4(C)CC[C@@H]1[C@]32OO4` [ARTEMISININ] has an Activity (Plasmodium falciparum [2]) of 0.47, an Activity (Plasmodium falciparum [3]) of 1.09 and an Activity (Plasmodium falciparum [4]) of 0.7. The Activity (Plasmodium falciparum [5]) was 1.06, the EC50 (Plasmodium falciparum [6]) was 11 nM and the Activity (Plasmodium falciparum [7]) was 3.53. The Activity (Plasmodium falciparum [8]) was 1.06, the inhibition (Plasmodium falciparum [9]) was “Active” and the Activity (Plasmodium falciparum [10]) was 0.11. For the same compound, the Activity (Plasmodium falciparum [11]) was 1.51, the Activity (Plasmodium falciparum [12]) was 2.01 and the Activity (Plasmodium falciparum [13]) was 1.96. For the same compound, the Activity (Plasmodium falciparum [14]) was 2.52, the Activity (Plasmodium falciparum [15]) was 0.37 and the inhibition (Plasmodium falciparum [16]) was “Active”. It also gave an Activity (Plasmodium falciparum [17]) of 0.31, an Activity (Plasmodium falciparum [18]) of 4.4 and an Activity (Plasmodium falciparum [19]) of 0.17. The inhibition (Plasmodium falciparum [20]) was “Active”, the Activity (Plasmodium falciparum [21]) was 0.47 and the inhibition (Plasmodium falciparum [22]) was “Active”. It also gave an Activity (Plasmodium falciparum [23]) of 0.81, an Activity (Plasmodium falciparum [24]) of 0.51 and an EC50 (Plasmodium falciparum [25]) of 18 nM. The Activity (Plasmodium falciparum [26]) was 0.26, the Activity (Plasmodium falciparum [27]) was 2.06 and the EC50 (Plasmodium falciparum [1]) was 3 nM. The inhibition (Plasmodium falciparum [28]) was “Active”, the Activity (Plasmodium falciparum [29]) was 1.05 and the inhibition (Plasmodium falciparum [30]) was “Active”.

`CCN(CC)CCCC(C)Nc1ccnc2cc(Cl)ccc12` (configuration not stated) [CHLOROQUINE] gave an Activity (Plasmodium falciparum [31]) of 1.64, an Activity (Plasmodium falciparum [2]) of 0.53 and an Activity (Plasmodium falciparum [3]) of 0.75. For the same compound, the Activity (Plasmodium falciparum [4]) was 1.22, the Activity (Plasmodium falciparum [5]) was 1.85 and the EC50 (Plasmodium falciparum [6]) was 221 nM. For the same compound, the Activity (Plasmodium falciparum [7]) was 3.05, the Activity (Plasmodium falciparum [10]) was 0.2 and the Activity (Plasmodium falciparum [11]) was 1.26. For the same compound, the Activity (Plasmodium falciparum [12]) was 1.82, the Activity (Plasmodium falciparum [13]) was 1.72 and the Activity (Plasmodium falciparum [14]) was 1.38. For the same compound, the Activity (Plasmodium falciparum [15]) was 0.52, the Activity (Plasmodium falciparum [17]) was 0.56 and the Activity (Plasmodium falciparum [18]) was 2.17. It also gave an Activity (Plasmodium falciparum [19]) of 0.25, an Activity (Plasmodium falciparum [32]) of 1.82 and an Activity (Plasmodium falciparum [21]) of 0.82. For the same compound, the Activity (Plasmodium falciparum [23]) was 0.65, the Activity (Plasmodium falciparum [33]) was 1.62 and the EC50 (Plasmodium falciparum [25]) was 33 nM. For the same compound, the Activity (Plasmodium falciparum [26]) was 0.37, the Activity (Plasmodium falciparum [27]) was 1.78 and the EC50 (Plasmodium falciparum [1]) was 208 nM. It also gave an Activity (Plasmodium falciparum [34]) of 1.83 and an Activity (Plasmodium falciparum [35]) of 1.51.
